Laboratory results from ChEMBL document CHEMBL2163305, “Nanomolar potency and metabolically stable inhibitors of kidney urea transporter UT-B” (J Med Chem, 2012).

Key:
[1] = Metabolic stability in rat liver microsomes assessed as compound remaining at 5 uM after 30 mins; assay type: ADME, Microsome; conditions: read-out: Stability
Kidney = experiment: Drug uptake in mouse kidney at 400 ug, ip administered as bolus dose; assay type: ADME, organism-based; conditions: in vivo, read-out: Drug uptake
Homo sapiens = species: Homo sapiens; experiment: Inhibition of UT-B-mediated urea transport in human erythrocytes incubated for 10 mins prior to urea addition by Stopped-flow light scattering assay; assay type: cell-based
How it was run: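 Human venous blood in heparin, kept at 4 °C and used within 48 h, diluted in PBS to ~0.5% hematocrit. Inhibitor for 10 min, then mixed 1:1 in stopped-flow to impose a 100 mM inward urea gradient. Cell swelling followed as 90° scattered light at 530 nm. Urea permeability and % inhibition computed.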

[2] = Drug excretion in mouse urine at 400 ug, ip administered as bolus dose; assay type: ADME, organism-based; conditions: in vivo
Mus musculus = experiment: Antidiuretic activity in mouse assessed as reduction in urine osmolality at 400 ug, ip administered 1 hr followed by dDAVP administration (reference value: >3 Osm/kg); assay type: functional
Blood = experiment: Drug uptake in mouse blood at 200 ug, ip at 6 hrs; assay type: ADME, organism-based; conditions: in vivo
How it was run: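 Mice (8–10 weeks, 25–35 g) received 200 μg of each of two inhibitors together by ip injection in DMSO/Tween-80/PEG400 formulation. Blood taken at 6 h, diluted with equal volume of water, extracted with ethyl acetate, LC/MS against standards. SE, 3 mice.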

[3] = Half life in rat liver microsomes at 5 uM; assay type: ADME, Microsome

Compound | remaining at 0.5 h, 5 µM [1] | further results
O=S(=O)(c1ccc(C(F)(F)F)cc1)c1nnn2c1nc(NCc1cccs1)c1sccc12 | 99% | –
COc1ccc(CNc2nc3c(S(=O)(=O)c4ccc(C(C)C)cc4)nnn3c3ccsc23)cc1 | 7% | –
O=S(=O)(c1cccs1)c1nnn2c1nc(NCc1cccs1)c1sccc12 | < 5% | –
CC(F)(F)c1ccc(S(=O)(=O)c2nnn3c2nc(NCc2cccs2)c2sccc23)cc1 | 96% | concentration (Kidney): > 1000 nM; inhibition (Homo sapiens): Dose-dependent effect; Drug excretion [2]: > 1 µM; Activity (Mus musculus): 0.5 Osm/kg; Drug uptake (Blood): Active; half-life at 5 µM [3]: 2 h
COc1ccc(S(=O)(=O)c2nnn3c2nc(NCc2cccs2)c2sccc23)cc1 | 6% | –
CC(C)c1ccc(S(=O)(=O)c2nnn3c2nc(NCc2cccc4ccccc24)c2sccc23)cc1 | 45% | –
O=S(=O)(c1ccc(Br)cc1)c1nnn2c1nc(NCc1cccs1)c1sccc12 | 60% | –
CC(C)c1ccc(S(=O)(=O)c2nnn3c2nc(NCc2ccco2)c2sccc23)cc1 | > 99% | –
CCc1ccc(S(=O)(=O)c2nnn3c2nc(NCc2cccs2)c2sccc23)cc1 | < 5% | Drug uptake (Blood): Active; half-life at 5 µM [3]: 0.0467 h
O=S(=O)(c1ccc(OC(F)(F)F)cc1)c1nnn2c1nc(NCc1cccs1)c1sccc12 | 95% | –
O=S(=O)(c1ccc(F)cc1)c1nnn2c1nc(NCc1cccs1)c1sccc12 | 27% | –
CC(C)c1ccc(S(=O)(=O)c2nnn3c2nc(NCc2cccs2)c2sccc23)cc1 | < 5% | –
